{"source": "ChEMBL document CHEMBL3739383", "about": "“Cyanohydrin as an Anchoring Group for Potent and Selective Inhibitors of Enterovirus 71 3C Protease” (J Med Chem, 2015)", "key": {"[1]": {"test_system": "Enterovirus A71", "test": "Antiviral activity against EV71 pseudotype virus infected in human Rhabdomyosarcoma cells assessed as reduction in viral replication after 24 hrs by Bright-Glo Luciferase Assay", "assay_type": "functional, organism-based", "details": "Enterovirus A", "how_it_was_run": "(§1)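 EC50 (antiviral) or CC50 (cytotoxicity) values are averaged over three independent experiments, with error given as SEM (n=3).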"}, "[2]": {"test": "Inhibition of EV71 protease 3C using NMA-IEALFQGPPK(DNP)FR as substrate preincubated for 30 mins followed by substrate addition measured after 2 hrs by FRET analysis", "set-up": "species or system Enterovirus A71"}, "[3]": {"test": "Cytotoxicity against human Rhabdomyosarcoma cells after 24 hrs by WST-1 cell proliferation assay", "assay_type": "cell-based", "how_it_was_run": "as §1"}, "[4]": {"test": "Inhibition of EV71 protease 3C using Dabcyl-KTSAVLQSGFRKME-Edans as substrate by fluorescence analysis", "set-up": "species or system Enterovirus A71"}, "[5]": {"test": "Toxicity in iv dosed mouse measured for 24 hrs", "assay_type": "organism-based", "details": "in vivo", "how_it_was_run": "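Acute toxicity study in mice dosed by intravenous injection; the read-out is LD50 in mg/kg.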"}}}
{"smiles": "N#C[C@H](C[C@@H]1CCCNC1=O)NC(=O)[C@H](Cc1ccccc1)NC(=O)/C=C/c1ccccc1", "values": [{"measurement": "EC50", "setting": "[1]", "result": "> 100", "unit": "µM"}, {"measurement": "IC50", "setting": "[2]", "result": "> 10", "unit": "µM"}, {"measurement": "CC50 at 24 h", "setting": "[3]", "result": "> 100", "unit": "µM"}]}
{"smiles": "O=C(/C=C/c1ccccc1)N[C@@H](Cc1ccccc1)C(=O)N[C@H](CO)C[C@@H]1CCCNC1=O", "values": [{"measurement": "EC50", "setting": "[1]", "result": "> 100", "unit": "µM"}, {"measurement": "IC50", "setting": "[2]", "result": "> 10", "unit": "µM"}, {"measurement": "CC50 at 24 h", "setting": "[3]", "result": "> 100", "unit": "µM"}]}
{"smiles": "Cc1cc(C(=O)N[C@@H](Cc2ccc(F)cc2)C(=O)N[C@@H](C[C@@H]2CCCNC2=O)[C@H](O)C#N)no1", "values": [{"measurement": "EC50", "setting": "[1]", "result": 0.045, "unit": "µM"}, {"measurement": "IC50", "setting": "[2]", "result": 0.31, "unit": "µM"}, {"measurement": "CC50 at 24 h", "setting": "[3]", "result": "> 100", "unit": "µM"}]}
{"smiles": "Cc1cc(C(=O)N[C@@H](Cc2ccc(F)cc2)C(=O)N[C@@H](C[C@@H]2CCCNC2=O)C(O)C#N)no1", "note": "(some centres undefined)", "values": [{"measurement": "EC50", "setting": "[1]", "result": 0.056, "unit": "µM"}, {"measurement": "IC50", "setting": "[2]", "result": 0.28, "unit": "µM"}, {"measurement": "CC50 at 24 h", "setting": "[3]", "result": "> 100", "unit": "µM"}]}
{"smiles": "CCCNC(=O)C(O)[C@H](C[C@@H]1CCCNC1=O)NC(=O)[C@H](Cc1ccccc1)NC(=O)/C=C/c1ccccc1", "note": "(some centres undefined)", "values": [{"measurement": "EC50", "setting": "[1]", "result": "> 100", "unit": "µM"}, {"measurement": "IC50", "setting": "[2]", "result": "> 10", "unit": "µM"}, {"measurement": "CC50 at 24 h", "setting": "[3]", "result": "> 100", "unit": "µM"}]}
{"smiles": "CCOC(=O)/C=C/[C@H](C[C@@H]1CCNC1=O)NC(=O)[C@@H](CC(=O)[C@@H](NC(=O)c1cc(C)on1)C(C)C)Cc1ccc(F)cc1", "note": "[RUPINTRIVIR]", "values": [{"measurement": "IC50", "setting": "[4]", "result": 2.3, "unit": "µM"}]}
{"smiles": "CCCNC(=O)C(=O)[C@H](C[C@@H]1CCCNC1=O)NC(=O)[C@H](Cc1ccccc1)NC(=O)/C=C/c1ccccc1", "values": [{"measurement": "EC50", "setting": "[1]", "result": 4.59, "unit": "µM"}, {"measurement": "IC50", "setting": "[2]", "result": 9.49, "unit": "µM"}, {"measurement": "CC50 at 24 h", "setting": "[3]", "result": "> 100", "unit": "µM"}]}
{"smiles": "N#CC(OC(=S)Oc1ccccc1)[C@H](C[C@@H]1CCCNC1=O)NC(=O)[C@H](Cc1ccccc1)NC(=O)/C=C/c1ccccc1", "note": "(some centres undefined)", "values": [{"measurement": "EC50", "setting": "[1]", "result": 0.15, "unit": "µM"}, {"measurement": "IC50", "setting": "[2]", "result": 1.05, "unit": "µM"}, {"measurement": "CC50 at 24 h", "setting": "[3]", "result": "> 100", "unit": "µM"}]}
{"smiles": "CC(=O)OC(C#N)[C@H](C[C@@H]1CCCNC1=O)NC(=O)[C@H](Cc1ccccc1)NC(=O)/C=C/c1ccccc1", "note": "(some centres undefined)", "values": [{"measurement": "EC50", "setting": "[1]", "result": 0.1, "unit": "µM"}, {"measurement": "IC50", "setting": "[2]", "result": 1.62, "unit": "µM"}, {"measurement": "CC50 at 24 h", "setting": "[3]", "result": "> 100", "unit": "µM"}]}
{"smiles": "Cc1cc(C(=O)N[C@@H](Cc2ccc(F)cc2)C(=O)N[C@H](C=O)C[C@@H]2CCCNC2=O)no1", "values": [{"measurement": "EC50", "setting": "[1]", "result": 0.11, "unit": "µM"}, {"measurement": "IC50", "setting": "[2]", "result": 0.1, "unit": "µM"}, {"measurement": "CC50 at 24 h", "setting": "[3]", "result": "> 100", "unit": "µM"}]}
{"smiles": "O=C[C@H](C[C@@H]1CCCNC1=O)NC(=O)[C@H](Cc1ccccc1)NC(=O)/C=C/c1ccccc1", "values": [{"measurement": "EC50", "setting": "[1]", "result": 0.26, "unit": "µM"}, {"measurement": "IC50", "setting": "[2]", "result": 0.54, "unit": "µM"}, {"measurement": "CC50 at 24 h", "setting": "[3]", "result": "> 100", "unit": "µM"}]}
{"smiles": "N#CC[C@H](C[C@@H]1CCCNC1=O)NC(=O)[C@H](Cc1ccccc1)NC(=O)/C=C/c1ccccc1", "values": [{"measurement": "EC50", "setting": "[1]", "result": 28.4, "unit": "µM"}, {"measurement": "IC50", "setting": "[2]", "result": "> 10", "unit": "µM"}, {"measurement": "CC50 at 24 h", "setting": "[3]", "result": "> 100", "unit": "µM"}]}
{"smiles": "N#CC(O)[C@H](C[C@@H]1CCCNC1=O)NC(=O)[C@H](Cc1ccccc1)NC(=O)/C=C/c1ccccc1", "note": "(some centres undefined)", "values": [{"measurement": "EC50", "setting": "[1]", "result": 0.12, "unit": "µM"}, {"measurement": "IC50", "setting": "[2]", "result": 1.13, "unit": "µM"}, {"measurement": "CC50 at 24 h", "setting": "[3]", "result": "> 100", "unit": "µM"}]}
{"smiles": "Cc1cc(C(=O)N[C@@H](Cc2ccc(F)cc2)C(=O)N[C@@H](C[C@@H]2CCCNC2=O)[C@@H](O)C#N)no1", "values": [{"measurement": "EC50", "setting": "[1]", "result": 0.048, "unit": "µM"}, {"measurement": "IC50", "setting": "[2]", "result": 0.27, "unit": "µM"}, {"measurement": "LD50 at 24 h", "setting": "[5]", "result": 96.5, "unit": "mg/kg"}, {"measurement": "CC50 at 24 h", "setting": "[3]", "result": "> 100", "unit": "µM"}]}
{"smiles": "O=C[C@H](C[C@@H]1CCNC1=O)NC(=O)[C@H](Cc1ccccc1)NC(=O)/C=C/c1ccccc1", "values": [{"measurement": "EC50", "setting": "[1]", "result": 3.07, "unit": "µM"}, {"measurement": "IC50", "setting": "[2]", "result": 3.81, "unit": "µM"}, {"measurement": "CC50 at 24 h", "setting": "[3]", "result": "> 100", "unit": "µM"}]}
